Source: ChEMBL document CHEMBL4118023, “Bioactive Pentacyclic Triterpene Ester Derivatives from Alnus viridis ssp. viridis Bark” (J Nat Prod, 2017)

Legend:
A-375 = experiment: Cytotoxicity against human A375 cells assessed as reduction in cell viability after 48 hrs by MTT assay; assay type: functional, cell-based; conditions: for IC50: A-375, 48 h
Outline: (§1)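 Cells seeded at 1 × 10^4 per well, 24 h at 37 °C, 5% CO2, in RPMI-1640 with 10% FBS, penicillin and streptomycin. Compounds were prepared from DMSO stocks (50 mg/mL) and added at 2.5–50.0 μg/mL for 48 h; DMSO controls. MTT read-out; IC50 taken from a sigmoidal dose–response fit of % viability versus log concentration by nonlinear regression.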

A549 [1] = experiment: Cytotoxicity against human A549 cells assessed as reduction in cell viability after 48 hrs by MTT assay; assay type: functional, cell-based; conditions: for IC50: A549, 48 h; outline: as §1
[2] = Selectivity index, ratio of IC50 for human MRC5 cells to IC50 for human A549 cells; assay type: toxicity; conditions: MRC5 cells versus A549 cells, read-out: Ratio IC50
Outline: (§2)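 Selectivity index is the IC50 in noncancerous MRC5 cells divided by the IC50 in the cancer line.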

MRC5 = experiment: Cytotoxicity against human MRC5 cells assessed as reduction in cell viability after 48 hrs by MTT assay; assay type: cell-based; conditions: MRC5, 48 h; outline: as §1
[3] = Selectivity index, ratio of IC50 for human MRC5 cells to IC50 for human A375 cells; assay type: toxicity; conditions: MRC5 cells versus A375 cells, read-out: Ratio IC50; outline: as §2
A549 [4] = experiment: Induction of apoptosis in human A549 cells assessed as necrotic cells at cytotoxic IC50 after 24 hrs by Annexin V-FITC/propidium iodide staining based flow cytometry (reference value: 0.71%); assay type: functional
A549 [5] = experiment: Induction of apoptosis in human A549 cells assessed as early apoptotic cells at cytotoxic IC50 after 24 hrs by Annexin V-FITC/propidium iodide staining based flow cytometry (reference value: 2.25%); assay type: functional
A549 [6] = experiment: Induction of apoptosis in human A549 cells assessed as live cells at cytotoxic IC50 after 24 hrs by Annexin V-FITC/propidium iodide staining based flow cytometry (reference value: 96.02%); assay type: functional
A549 [7] = experiment: Induction of apoptosis in human A549 cells assessed as late apoptotic cells at cytotoxic IC50 after 24 hrs by Annexin V-FITC/propidium iodide staining based flow cytometry (reference value: 1.02%); assay type: functional

Compound	Activity (A-375)	IC50 (A-375) [µM]	Activity (A549 [1])	IC50 (A549 [1]) [µM]	selectivity ratio [2]	IC50 (MRC5) [µM]	selectivity ratio [3]	Activity (A549 [4]) [%]	Activity (A549 [5]) [%]	Activity (A549 [6]) [%]	Activity (A549 [7]) [%]
C=C(C)[C@@H]1CC[C@]2(C(=O)O)CC[C@]3(COC(=O)/C=C/c4ccc(O)c(O)c4)[C@H](CC[C@@H]4[C@@]5(C)CCC(=O)C(C)(C)[C@@H]5CC[C@]43C)[C@@H]12	Dose-dependent effect	7.7	Dose-dependent effect	15.5	0.63	9.7	1.25	–	–	–	–
C=C(C)[C@@H]1CC[C@]2(C(=O)O)CC[C@]3(C)[C@H](CC[C@@H]4[C@@]5(C)C[C@@H](OC(=O)/C=C/c6ccc(O)c(O)c6)[C@H](O)C(C)(C)[C@@H]5CC[C@]43C)[C@@H]12	Dose-dependent effect	6.3	Dose-dependent effect	15.8	0.5	7.9	1.25	–	–	–	–
C=C(C)[C@@H]1CC[C@]2(C(=O)O)CC[C@]3(C)[C@H](CC[C@@H]4[C@@]5(C)CC[C@H](O)C(C)(C)[C@@H]5CC[C@]43C)[C@@H]12 [BETULINIC ACID]	–	43.7	–	43.7	0.75	32.8	0.75	1.3	5.66	90.8	2.24
CC1(C)CC[C@]2(C(=O)O)CC[C@]3(C)C(=CC[C@@H]4[C@@]5(C)C[C@@H](OC(=O)/C=C/c6ccc(O)c(O)c6)[C@H](O)C(C)(C)[C@@H]5CC[C@]43C)[C@@H]2C1	Dose-dependent effect	11.8	Dose-dependent effect	4.7	1.66	7.9	0.67	–	–	–	–
C=C(C)[C@@H]1CC[C@]2(C(=O)O)CC[C@]3(CO)[C@H](CC[C@@H]4[C@@]5(C)C[C@@H](OC(=O)/C=C/c6ccc(O)c(O)c6)[C@H](OC(=O)/C=C/c6ccc(O)cc6)C(C)(C)[C@@H]5CC[C@]43C)[C@@H]12	Dose-dependent effect	6.3	Dose-dependent effect	6.3	1.25	7.8	1.25	–	–	–	–
C=C(C)[C@@H]1CC[C@]2(C(=O)O)CC[C@]3(CO)[C@H](CC[C@@H]4[C@@]5(C)C[C@@H](OC(=O)/C=C/c6ccc(O)c(O)c6)[C@H](O)C(C)(C)[C@@H]5CC[C@]43C)[C@@H]12	Dose-dependent effect	11.5	Dose-dependent effect	15.4	1.2	18.5	1.6	–	–	–	–
C=C(C)[C@@H]1CC[C@]2(C(=O)O)CC[C@]3(CO)[C@H](CC[C@@H]4[C@@]5(C)C[C@@H](OC(=O)/C=C/c6ccc(O)c(O)c6)[C@H](OC(=O)/C=C\c6ccc(O)cc6)C(C)(C)[C@@H]5CC[C@]43C)[C@@H]12	Dose-dependent effect	3.8	Dose-dependent effect	5	2	10	2.66	0.93	11.92	86.87	0.28
